Experimental data from ChEMBL document CHEMBL1275427, “Antimicrobial susceptibilities of geographically diverse clinical human isolates of Leptospira” (2008).

What was measured:
Type in all cases: functional
[1] = Antimicrobial activity against Leptospira interrogans serovar Icterohaemorrhagiae isolate 9 by broth microdilution method; details: Leptospira interrogans, isolate 9; read-out: MIC
Method in brief: (§1)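 Strains grown 7 days in EMJH medium at 30°C; inoculum counted by Petroff-Hausser chamber under dark-field microscopy and added at 2 × 10^6 organisms/ml. Twofold serial dilutions in EMJH, final 32.0 to 0.016 μg/ml (units/ml for penicillin), 96-well round-bottom plates, 30°C. alamarBlue added day 3; colour read day 5. MIC is lowest concentration without blue-to-pink change. Triplicate runs, median reported; L. interrogans Icterohaemorrhagiae quality control.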

Leptospira weilii [2] = assay: Antimicrobial activity against Leptospira weilii isolate 6 by broth microdilution method; details: Leptospira weilii, isolate 6; read-out: MIC; method in brief: as §1
[3] = Antimicrobial activity against Leptospira interrogans serovar Grippotyphosa isolate 2 by broth microdilution method
Method in brief: (§2)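 Serial twofold dilutions in EMJH medium, final 32.0 to 0.016 μg/ml (units/ml for penicillin). Inoculum from 7-day EMJH cultures grown at 30°C, counted by Petroff-Hausser chamber under dark-field microscopy, added at 2 × 10^6 organisms/ml. Plates incubated at 30°C; alamarBlue added on day 3 and colour read on day 5. MIC is the lowest concentration without blue-to-pink change; median of triplicate runs.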

Leptospira weilii [4] = assay: Antimicrobial activity against Leptospira weilii isolate 8 by broth microdilution method; details: Leptospira weilii, isolate 8; read-out: MIC; method in brief: as §1
[5] = Antimicrobial activity against Leptospira interrogans serovar Canicola isolate 11 by broth microdilution method; details: Leptospira interrogans, isolate 11; read-out: MIC; method in brief: as §1
[6] = Antimicrobial activity against Leptospira interrogans serovar Pomona isolate 4 by broth microdilution method; details: Leptospira interrogans, isolate 4; read-out: MIC; method in brief: as §1
[7] = Antimicrobial activity against Leptospira interrogans serovar Bataviae isolate 1 by broth microdilution method; details: Leptospira interrogans, isolate 1; read-out: MIC; method in brief: as §1
[8] = Antimicrobial activity against Leptospira interrogans isolate 7 by broth microdilution method; details: Leptospira interrogans, isolate 7; read-out: MIC; method in brief: as §2
[9] = Antimicrobial activity against Leptospira interrogans serovar Icterohaemorrhagiae isolate 10 by broth microdilution method; details: Leptospira interrogans, isolate 10; read-out: MIC; method in brief: as §1
[10] = Antimicrobial activity against Leptospira interrogans serovar Icterohaemorrhagiae isolate 3 by broth microdilution method; details: Leptospira interrogans, isolate 3; read-out: MIC; method in brief: as §1
[11] = Antimicrobial activity against Leptospira interrogans serovar Pomona isolate 12 by broth microdilution method; details: Leptospira interrogans, isolate 12; read-out: MIC; method in brief: as §1
[12] = test system: Leptospira kirschneri serovar Grippotyphosa; assay: Antimicrobial activity against Leptospira kirschneri serovar Grippotyphosa isolate 13 by broth microdilution method; details: Leptospira kirschneri, isolate 13; read-out: MIC; method in brief: as §2
[13] = Antimicrobial activity against Leptospira interrogans serovar Pyrogenes isolate 5 by broth microdilution method; details: Leptospira interrogans, isolate 5; read-out: MIC; method in brief: as §1

Measured: MIC

CC1(C)S[C@@H]2[C@H](NC(=O)[C@H](N)c3ccccc3)C(=O)N2[C@H]1C(=O)O [AMPICILLIN]
< 0.016 µg/mL: [1] | Leptospira weilii [2] | [3] | Leptospira weilii [4] | [5] | [6] | [7] | [8] | [9] | [10] | [11] | [12] | [13]

CC[C@H]1OC(=O)[C@H](C)[C@@H](O[C@H]2C[C@@](C)(OC)[C@@H](O)[C@H](C)O2)[C@H](C)[C@@H](O[C@@H]2O[C@H](C)C[C@H](N(C)C)[C@H]2O)[C@](C)(O)C[C@@H](C)CN(C)[C@H](C)[C@@H](O)[C@]1(C)O [AZITHROMYCIN]
< 0.016 µg/mL: [1] | Leptospira weilii [2] | [3] | Leptospira weilii [4] | [5] | [6] | [7] | [8] | [9] | [10] | [11] | [12] | [13]

CO/N=C(\C(=O)N[C@@H]1C(=O)N2C(C(=O)[O-])=C(C[N+]3(C)CCCC3)CS[C@H]12)c1csc(N)n1 [CEFEPIME]
< 0.016 µg/mL: [1] | Leptospira weilii [2] | [3] | Leptospira weilii [4] | [5] | [6] | [7] | [8] | [9] | [10] | [11] | [12] | [13]

CO/N=C(\C(=O)N[C@@H]1C(=O)N2C(C(=O)O)=C(COC(C)=O)CS[C@H]12)c1csc(N)n1 [CEFOTAXIME]
0.03 µg/mL: Leptospira weilii [2] | [3] | Leptospira weilii [4] | [8]
< 0.016 µg/mL: [1] | [5] | [6] | [7] | [9] | [10] | [11] | [12] | [13]

CO/N=C(\C(=O)N[C@@H]1C(=O)N2C(C(=O)O)=C(CSc3nc(=O)c(O)nn3C)CS[C@H]12)c1csc(N)n1 [CEFTRIAXONE]
< 0.016 µg/mL: [1] | [9] | [10] | [11] | [12] | [13]
0.06 µg/mL: Leptospira weilii [2] | [3] | [6] | [8]
0.03 µg/mL: Leptospira weilii [4] | [5] | [7]

O=C(O)c1cn(C2CC2)c2cc(N3CCNCC3)c(F)cc2c1=O [CIPROFLOXACIN]
0.06 µg/mL: [5] | [11]
0.25 µg/mL: [6]
0.125 µg/mL: [1] | Leptospira weilii [2] | [3] | Leptospira weilii [4] | [7] | [8] | [9] | [10] | [13]
0.03 µg/mL: [12]
